From ChEMBL document CHEMBL1135812, “Carbonic anhydrase activators: design of high affinity isozymes I, II, and IV activators, incorporating tri-/tetrasubstituted-pyridinium-azole moieties” (2002)

Tests used:
[1] = molecular target: Carbonic anhydrase 2 (Homo sapiens) (UniProt P00918); experiment: […] of human Carbonic anhydrase II, using histamine as standard
Summary of the method: (§1)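 Esterase assay: initial rates of 4-nitrophenyl acetate hydrolysis read at 400 nm, pH 7.40, 25 °C, substrate 2×10^-2 to 1×10^-6 M. Enzymes were recombinant human CA I (25 nM) and CA II (7 nM) expressed in E. coli BL21(DE3), and CA IV (33 nM) isolated from bovine lung microsomes. Activator and enzyme were preincubated 15 min at room temperature. Non-enzymatic hydrolysis was subtracted. KA is the mean of at least three determinations.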

[2] = molecular target: T1, Carbonic anhydrase 4 (Bos taurus) (UniProt Q95323); experiment: Bovine Carbonic anhydrase IV activity using histamine as standard; summary of the method: as §1
T1 sequence (whole entry): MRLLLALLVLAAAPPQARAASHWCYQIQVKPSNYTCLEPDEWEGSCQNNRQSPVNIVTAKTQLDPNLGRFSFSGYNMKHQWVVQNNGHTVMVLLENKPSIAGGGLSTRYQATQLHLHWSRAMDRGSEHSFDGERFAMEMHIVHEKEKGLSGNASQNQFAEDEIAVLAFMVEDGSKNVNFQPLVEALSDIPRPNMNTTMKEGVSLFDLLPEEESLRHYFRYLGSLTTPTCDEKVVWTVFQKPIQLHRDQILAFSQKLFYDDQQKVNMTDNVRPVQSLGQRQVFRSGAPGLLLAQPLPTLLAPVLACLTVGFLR

[3] = molecular target: Carbonic anhydrase 1 (Homo sapiens) (UniProt P00915); experiment: Activation of human Carbonic anhydrase I, using histamine as standard
Sequence of Carbonic anhydrase 1 (Homo sapiens) (P00915 2-261 limits assumed): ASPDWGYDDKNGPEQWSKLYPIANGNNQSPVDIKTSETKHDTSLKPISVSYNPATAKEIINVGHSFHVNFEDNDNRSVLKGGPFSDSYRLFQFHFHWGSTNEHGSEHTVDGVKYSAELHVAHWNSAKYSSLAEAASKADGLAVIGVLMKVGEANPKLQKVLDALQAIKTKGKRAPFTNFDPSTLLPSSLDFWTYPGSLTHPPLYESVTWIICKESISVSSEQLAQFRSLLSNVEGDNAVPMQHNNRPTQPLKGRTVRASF

Homo sapiens [4] = species: Homo sapiens; experiment: Ex vivo carbonic anhydrase activation was measured after 30 min of incubation of lysed human erythrocyte; type: functional; parameters: concentration or dose not given beside the values
Summary of the method: (§2)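 Washed fresh human erythrocytes (Tris pH 7.40, 5 mM) were lysed in distilled water, then the supernatant was incubated with 5 μM activator at 37 °C for 30 or 60 min. CA activity (hCA I + hCA II) was read by esterase assay with 4-nitrophenyl acetate. Activity without activator was set as 100%; values are mean of n = 3.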

Homo sapiens [5] = species: Homo sapiens; experiment: Ex vivo carbonic anhydrase activation was measured after 60 min of incubation of lysed human erythrocyte; type: functional; parameters: concentration or dose not given beside the values; summary of the method: as §2

SMILES | KA [1] [µM] | KA [2] [µM] | KA [3] [µM] | CA activity (Homo sapiens [4]) [%] | CA activity (Homo sapiens [5]) [%]
CCCCc1cc(-c2ccccc2)cc(CCCC)[n+]1-c1nn[n-]n1 | 145 | 6.8 | 1.8 |  | 
c1ccc(-c2cc(-c3ccccc3)[n+](-c3ncc[nH]3)c(-c3ccccc3)c2)cc1 | > 150 | > 50 | 15 |  | 
CCc1cc(-c2ccccc2)cc(CC)[n+]1-c1ncc[nH]1 | 0.144 | 0.009 | 0.018 |  | 
CCCc1cc(-c2ccccc2)cc(-c2ccccc2)[n+]1-c1ncc[nH]1 | 130 | 5.76 | 1.9 |  | 
CCc1cc(-c2ccccc2)cc(CC)[n+]1-c1nn[n-]n1 | 1.23 | 0.055 | 0.064 |  | 
Cc1c2cc(c(C)[n+]1-c1cc[nH]n1)CCCCCCCCC2 | 0.412 | 0.033 | 0.037 |  | 
CCCCc1cc(-c2ccccc2)cc(-c2ccccc2)[n+]1-c1cc[nH]n1 | > 150 | > 50 | 5.64 |  | 
CCCCc1cc(-c2ccccc2)cc(CCCC)[n+]1-c1cc[nH]n1 | 140 | 2.59 | 1.76 |  | 
CCCc1cc(-c2ccccc2)cc(-c2ccccc2)[n+]1-c1cc[nH]n1 | 135 | 8.23 | 2.78 |  | 
Cc1cc(C)[n+](-c2ncc[nH]2)c(C)c1 | 0.347 | 0.021 | 0.036 |  | 
Cc1cc(-c2ccccc2)cc(C)[n+]1-c1cc[nH]n1 | 0.359 | 0.017 | 0.035 |  | 
CC(C)c1cc(-c2ccccc2)cc(-c2ccccc2)[n+]1-c1nn[n-]n1 | 134 | 10.1 | 2.87 |  | 
CCc1cc(-c2ccccc2)cc(-c2ccccc2)[n+]1-c1cc[nH]n1 | 118 | 3.41 | 2.34 |  | 
Cc1cc(C(C)C)[n+](-c2ncc[nH]2)c(C(C)C)c1 | 0.13 | 0.008 | 0.024 |  | 
CCCCc1cc(-c2ccccc2)cc(-c2ccccc2)[n+]1-c1nn[n-]n1 | > 150 | > 50 | 10.5 |  | 
CCCc1cc(-c2ccccc2)cc(CCC)[n+]1-c1ncc[nH]1 | 48 | 0.62 | 0.247 |  | 
c1ccc(-c2cc(-c3ccccc3)[n+](-c3cc[nH]n3)c(-c3ccccc3)c2)cc1 | > 150 | > 50 | 32 |  | 
Cc1cc(C)[n+](-c2cc[nH]n2)c(-c2ccccc2)c1 | 83 | 1.68 | 0.875 |  | 
CC(C)c1cc(-c2ccccc2)cc(-c2ccccc2)[n+]1-c1cc[nH]n1 | 130 | 5.29 | 2.5 |  | 
CCCc1cc(-c2ccccc2)cc(CCC)[n+]1-c1nn[n-]n1 | 136 | 1.55 | 2.12 |  | 
CCCc1cc(-c2ccccc2)cc(CCC)[n+]1-c1cc[nH]n1 | 75 | 1.2 | 1.35 |  | 
CCc1cc(-c2ccccc2)cc(CC)[n+]1-c1cc[nH]n1 | 0.306 | 0.015 | 0.027 |  | 

SMILES | KA [1] [µM] | KA [2] [µM] | KA [3] [µM] | CA activity (Homo sapiens [4]) [%] | CA activity (Homo sapiens [5]) [%]
NCCc1c[nH]cn1 [HISTAMINE] | 125 | 41 | 2.1 | 121 | 130
Cc1cc(C)[n+](-c2cc[nH]n2)c(C)c1 | 0.48 | 0.045 | 0.052 |  | 
Cc1cc(C(C)C)[n+](-c2cc[nH]n2)c(C(C)C)c1 | 0.264 | 0.016 | 0.038 |  | 
CC(C)c1cc(-c2ccccc2)cc(C(C)C)[n+]1-c1cc[nH]n1.[O-][Cl+3]([O-])([O-])[O-] | 0.155 | 0.008 | 0.021 | 189 | 234
CCCc1cc(-c2ccccc2)cc(-c2ccccc2)[n+]1-c1nn[n-]n1 | > 150 | 15.5 | 4.21 |  | 
Cc1cc(C)[n+](-c2ncc[nH]2)c(-c2ccccc2)c1 | 59 | 0.975 | 0.36 |  | 
Cc1cc(-c2ccccc2)cc(-c2ccccc2)[n+]1-c1nn[n-]n1 | 108 | 5.24 | 1.1 |  | 
CCCCc1cc(-c2ccccc2)cc(-c2ccccc2)[n+]1-c1ncc[nH]1 | 130 | 9.55 | 2.4 |  | 
CCc1cc(-c2ccccc2)cc(-c2ccccc2)[n+]1-c1nn[n-]n1 | 140 | 12.5 | 3.05 |  | 
CCc1cc(-c2ccccc2)cc(-c2ccccc2)[n+]1-c1ncc[nH]1 | 84 | 2.56 | 1.05 |  | 
Cc1cc(-c2ccccc2)cc(C)[n+]1-c1ncc[nH]1.[O-][Cl+3]([O-])([O-])[O-] | 0.153 | 0.013 | 0.021 | 192 | 233
CCCCc1cc(-c2ccccc2)cc(CCCC)[n+]1-c1ncc[nH]1 | 86 | 1.89 | 0.651 |  | 
Cc1cc(-c2ccccc2)cc(-c2ccccc2)[n+]1-c1ncc[nH]1 | 62 | 1.24 | 0.303 |  | 
Cc1c2cc(c(C)[n+]1C1=NCC=N1)CCCCCCCCC2 | 0.305 | 0.02 | 0.022 |  | 
Cc1cc(-c2ccccc2)cc(-c2ccccc2)[n+]1-c1cc[nH]n1 | 96 | 1.85 | 0.64 |  | 
CC(C)c1cc(-c2ccccc2)cc(C(C)C)[n+]1-c1nn[n-]n1 | 1.15 | 0.012 | 0.05 | 173 | 212
Cc1cc(C)[n+](-c2cc[nH]n2)c(C)c1C | 0.457 | 0.038 | 0.049 |  | 
Cc1cc(-c2ccccc2)cc(C)[n+]1-c1nn[n-]n1 | 1.39 | 0.063 | 0.076 |  | 
CC(C)c1cc(-c2ccccc2)cc(C(C)C)[n+]1-c1ncc[nH]1.[O-][Cl+3]([O-])([O-])[O-] | 0.095 | 0.006 | 0.012 | 256 | 298
CC(C)c1cc(-c2ccccc2)cc(-c2ccccc2)[n+]1-c1ncc[nH]1 | 107 | 3.14 | 1.54 |  | 
c1ccc(-c2cc(-c3ccccc3)[n+](-c3nn[n-]n3)c(-c3ccccc3)c2)cc1 | > 150 | > 50 | 41 |  | 
